Source: PubChem (Sanford-Burnham Center for Chemical Genomics)
hIAP activ: human IAP activation; P09923; purified human IAP, CDP-Star luminescence, 30 min; hits give high values; 1 = vehicle-only enzyme, 0 = enzyme-free background; activation factor at 10 µM; actives 0.16% (n = 330,000);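 active = activation factor of the enzyme at least 2-fold when tested at 20 µM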
Target sequence (P09923 whole entry, looked up): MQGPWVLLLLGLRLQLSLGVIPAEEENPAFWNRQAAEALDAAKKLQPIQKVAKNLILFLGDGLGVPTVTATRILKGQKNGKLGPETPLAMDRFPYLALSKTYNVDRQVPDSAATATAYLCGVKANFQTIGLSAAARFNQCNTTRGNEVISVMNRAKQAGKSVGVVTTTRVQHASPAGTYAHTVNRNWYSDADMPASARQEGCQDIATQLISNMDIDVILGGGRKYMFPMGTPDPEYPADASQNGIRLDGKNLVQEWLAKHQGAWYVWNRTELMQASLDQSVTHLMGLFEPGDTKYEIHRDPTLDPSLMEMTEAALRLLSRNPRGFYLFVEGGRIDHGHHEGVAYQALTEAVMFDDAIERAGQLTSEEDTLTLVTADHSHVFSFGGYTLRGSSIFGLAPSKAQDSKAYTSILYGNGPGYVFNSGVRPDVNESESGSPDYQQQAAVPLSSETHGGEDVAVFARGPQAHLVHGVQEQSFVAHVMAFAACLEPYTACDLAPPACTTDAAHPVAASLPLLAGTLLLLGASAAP
mIAP block: blocks mouse intestinal alkaline phosphatase. purified mouse IAP, CDP-Star luminescence, 30 min. inhibition, % at 10 µM. actives 0.2% (n = 330,000). AID 2806;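 active = inhibition of at least 40% at 10 µM in the primary screen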
bIAP activator: intestinal alkaline phosphatase (bovine) activation | activation factor at 20 µM | AID 1016 | actives 0.17% (n = 200,000) | purified bovine IAP, CDP-star luminescence, 30 min; hits give high values; fold of DMSO-control signal, blank-subtracted;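 active = activation factor of 2 or more at 20 µM, a signal rise over negative controls twice the positive control's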
hIAP inh: blocks human intestinal alkaline phosphatase | P09923 | purified IAP, CDP-Star luminescence, 30 min | inhibition, % at 10 µM | actives 0.12% (n = 330,000);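 active = inhibition reaching a set limit with compound at 10 µM in the primary screen, cut at about 35% in these data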
bIAP inh: intestinal alkaline phosphatase (bovine) inhibition. purified bovine IAP, CDP-star luminescence, 30 min. inhibition, % at 20 µM. 190,000 tested, under 10 active. AID 1019;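 active = over 50% inhibition of intestinal alkaline phosphatase at 20 µM in the single-dose screen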
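Assay system: bovine IAP enzyme; medium: DEA buffer 100 mM, pH 9.8, with MgCl2 1.0 mM, ZnCl2 0.02 mM; doses: 20 µM single dose; incubation: enzyme reaction for 30 min at room temperature; detection: CDP-star luminescence signal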
mIAP activ: increases mouse intestinal alkaline phosphatase activity; AID 2805; muIAP, CDP-Star luminescence, 30 min; hits give high values; 1 = vehicle-only enzyme signal, 0 = enzyme-free wells; actives 0.24% (n = 330,000); activation factor at 10 µM;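 active = activation factor of at least 2 at 20 µM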
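also added = chemiluminescent substrate CDP-Star | test system = mouse IAP enzyme | signal = chemiluminescence readout | compound = DMSO-dissolved test compounds | incubation = 30 min at room temperature | benchmarks = DMSO wells, no-enzyme wells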
mIAP inh confirm: mouse IAP inhibition confirmation; inhibition, % at 10 µM; purified mouse IAP, CDP-Star luminescence, 30 min; actives 4.7% (n = 11,000); shares compounds with mIAP block;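 active = inhibition of at least 40% at 10 µM in either of the two replicates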
Of the large screens only hits and unclear results are named; the others gave an inactive call (follow-up assays come after a bar, where shown). Only some compounds are listed: those with a hit (about 0.79% of all), similar ones and a draw of the others.

CN(C(=O)CCN1C(=O)C2C3C=CC(C3)C2C1=O)c1ccccc1 (stereo unspecified)	none
O=C(c1ccc2c(c1)OCO2)[C@@H]1[C@@H]2C(=O)N(C3CCCCC3)C(=O)[C@@H]2C2c3ccccc3C=CN21 (stereo partly specified)	none (no result: hIAP activ, mIAP block, hIAP inh, mIAP activ)
C#CCOCCOCCOCCNc1nc(N2CCN(C(=O)CCCCCCCCCCNC(=O)[C@H](CCCCN)n3cc(C)nn3)CC2)nc(N2CCN(C(=O)CCCCCCCCCCNC(=O)[C@@H]([C@H](C)CC)n3cc(CCCCCN)nn3)CC2)n1	mIAP activ 3 (no result: bIAP activator, bIAP inh) | mIAP inh confirm inactive
Oc1ccc(/C=N/Nc2cc(N3CCOCC3)nc(N3CCOCC3)n2)cc1O	mIAP block 42 | mIAP inh confirm 63
Cc1ccc(NC(=O)C2CCN(S(=O)(=O)c3ccc4c(c3)OCCCO4)CC2)nc1	none (no result: bIAP activator, bIAP inh)
CC(C1CC2CCC1C2)N1CC(O)=C(c2nc3ccccc3[nH]2)C1=N (stereo unspecified)	none (no result: bIAP activator, bIAP inh)
COc1cccc(NC(=O)Nc2cc(C(=O)O)ccc2C)c1	none
CC(C)CCNC(=O)C(=O)Nc1ccccc1	none
CN(C)CCNC(=S)Nc1ccc(-c2nc3ccccc3[nH]2)cc1	none
O=C1NC(=Nc2ccc(O)cc2)S/C1=C\C=C\c1ccco1	mIAP block 69 (no result: bIAP activator, bIAP inh) | mIAP inh confirm 88
O=C(N/N=C/c1ccc(Cl)cc1)Nc1ccccc1	none
CNC[C@H]1Oc2ccc(NC(=O)Nc3ccc(OC)cc3)cc2C(=O)N([C@@H](C)CO)C[C@H]1C	mIAP activ 3 (no result: bIAP activator, bIAP inh) | mIAP inh confirm inactive
CCOC(=O)C1=C(C)N=c2s/c(=C/c3cccc([N+](=O)[O-])c3O)c(=O)n2C1c1ccc(OC)cc1OC (stereo unspecified)	mIAP block 43 (no result: bIAP activator, bIAP inh) | mIAP inh confirm 44
COc1cc(/C=C(\NC(C)=O)C(=O)N2CCCCC2)ccc1OC(C)=O	none (no result: bIAP activator, bIAP inh)
CC(=O)Nc1ccc(S(=O)(=O)/N=C2/NC(=O)/C(=C\c3ccco3)S2)cc1	mIAP block 46 | mIAP inh confirm 49
CC(Cc1cccs1)NC(=O)Nc1ccccc1 (stereo unspecified)	none
COc1ccc(S(=O)(=O)Nc2ccc(O)c(Sc3ncn[nH]3)c2)cc1	mIAP block 63 | mIAP inh confirm 72
O=c1[nH]ncc(NCc2ccc(Cl)cc2)c1Cl	none
N#CC1=C(N)SC(N)=C(C#N)C1c1ccoc1	mIAP block 77 | mIAP inh confirm 76
O=C(Nc1cccc(S(=O)(=O)N2CCCCC2)c1)Nc1ccc(Cl)cc1Cl	mIAP activ 5.4 | mIAP inh confirm inactive
COc1ccc(NC(=O)Nc2ccccc2)cc1S(=O)(=O)N1CCCCC1	mIAP activ 4.5 | mIAP inh confirm inactive
Nc1ccc(C(=O)N/N=C/c2cn(Cc3cccc(F)c3)c3ccccc23)cc1	none (no result: bIAP activator, bIAP inh)
O=C(CCCN1C(=O)/C(=C/c2ccco2)SC1=S)Nc1cccc(C(=O)O)c1	mIAP block 64 (no result: bIAP activator, bIAP inh) | mIAP inh confirm 71
CCOC(=O)c1ccc(NC(=O)Nc2ccc3c(c2)OCCO3)cc1	mIAP activ 2.9 | mIAP inh confirm inactive
Cc1ccc(N(CC(=O)Nc2cccc(C)c2)S(=O)(=O)c2cccc3nonc23)cc1	none
O=C1CC(NS(=O)(=O)c2cccs2)CN1c1cccc(F)c1 (stereo unspecified)	none (no result: bIAP activator, bIAP inh)
O=C(O)CCCCCNS(=O)(=O)c1ccc2c3c(cccc13)C(=O)N2	none (no result: bIAP activator, bIAP inh)
CCOc1ccc(NC(=S)N2CCN(S(C)(=O)=O)CC2)cc1	none (no result: bIAP activator, bIAP inh)
CCOc1ccc(NC(=O)Nc2cc(OCC(F)(F)F)cc(OCC(F)(F)F)c2)cc1	mIAP activ 3 | mIAP inh confirm inactive
O=C(NCCN1CCOCC1)C1CC(=O)N(c2cccc(C(F)(F)F)c2)C1 (stereo unspecified)	none (no result: bIAP activator, bIAP inh)
NS(=O)(=O)c1cccc(NC(=O)CSc2nnc(-c3ccncc3)n2C2CC2)c1	mIAP block 50 (no result: bIAP activator, bIAP inh) | mIAP inh confirm 58
CC(C)CC(=O)NC(NC(=S)Nc1sc2c(c1C#N)CCCC2)C(Cl)(Cl)Cl (stereo unspecified)	mIAP block 41 | mIAP inh confirm 41
Cc1ccc(C)c(CN2CCC(CNC(=O)Nc3cccc(Cl)c3C)CC2)c1	mIAP activ 5.4 (no result: bIAP activator, bIAP inh) | mIAP inh confirm inactive
COc1cc2c(ccc3cc(OC)c(OC)c(O)c32)cc1O	mIAP block 50 (no result: bIAP activator, bIAP inh) | mIAP inh confirm 58
O=C(COC(=O)c1ccc(Br)o1)Nc1ncc([N+](=O)[O-])s1	mIAP block 61 (no result: bIAP activator, bIAP inh) | mIAP inh confirm 59
CC(=O)Nc1cccc(N(C)S(C)(=O)=O)c1	none
O=C(NCc1ccco1)c1cc2c(s1)CSC2	mIAP block 45 | mIAP inh confirm 45
CCN1/C(=C\c2ccc3cc(C)ccc3[n+]2CC)Sc2cc(C)c(C)cc21	none (no result: hIAP activ, mIAP block, hIAP inh, mIAP activ)
O=C(N=Nc1c(O)[nH]c2ccccc12)c1cccc(S(=O)(=O)Nc2ccccc2Cl)c1	none
Cc1nc(SCC(=O)NCC2CCCO2)[nH]c(=O)c1C (stereo unspecified)	none (no result: bIAP activator, bIAP inh)
COc1ccc2[nH]c3c(c2c1)CCN1C(=O)C(CC(=O)NC/C=C(\C)CCC=C(C)C)C[C@H](C(=O)N(C(C)C)C(C)C)[C@@]31C (stereo partly specified)	mIAP activ 2.2 (no result: hIAP activ, bIAP activator, hIAP inh, bIAP inh) | mIAP inh confirm inactive
Cc1oc2ccc(O)cc2c1C(=O)c1ccc([N+](=O)[O-])cc1	none
CNC[C@@H]1Oc2ccc(NC(=O)Nc3cccc4ccccc34)cc2C(=O)N([C@@H](C)CO)C[C@@H]1C	mIAP activ 4.3 (no result: bIAP activator, bIAP inh) | mIAP inh confirm inactive
C#CCOCCOCCOCCNc1nc(N2CCN(C(=O)CCCCCCCCCCNC(=O)[C@@H](CCSC)n3cc(CCO)nn3)CC2)nc(N2CCN(C(=O)CCCCCCCCCCNC(=O)[C@H]([C@@H](C)CC)n3cc(CCCCCN)nn3)CC2)n1	mIAP activ 3.5 (no result: bIAP activator, bIAP inh) | mIAP inh confirm inactive
Cn1nc([N+](=O)[O-])nc1S(C)(=O)=O	mIAP block 44 | mIAP inh confirm 59
CC(C)(C)c1nc(NC(=O)Nc2ccccc2)sc1Br	mIAP activ 2.9 | mIAP inh confirm inactive
O=C(c1cccs1)[C@@H]1[C@@H]2C(=O)N(Cc3ccc4c(c3)OCO4)C(=O)[C@@H]2C2c3ccccc3C=CN21 (stereo partly specified)	mIAP block 46 | mIAP inh confirm 43
O=C(COC(=O)c1ccc(S(=O)(=O)NCc2ccco2)cc1)Nc1ccccc1	none (no result: bIAP activator, bIAP inh)
N=C1S/C(=C\c2ccco2)C(=O)N1c1ccc2c(c1)OCO2	mIAP block 52 | mIAP inh confirm 78
CCOc1ccc(C2c3[nH]c4ccccc4c3CCN2C(=O)Cn2cncn2)cc1 (stereo unspecified)	none
O=C(NN=Cc1ccc(O)cc1)c1ccccc1NS(=O)(=O)c1cccs1	none (no result: bIAP activator, bIAP inh)
COc1cc(/C=C2\SC(=S)N(NC(=O)c3ccccc3O)C2=O)ccc1O	none (no result: bIAP activator, bIAP inh)
O=C(N/N=C/c1cc(Cl)cc([N+](=O)[O-])c1O)c1ccccc1NS(=O)(=O)c1cccs1	mIAP block 41 (no result: bIAP activator, bIAP inh) | mIAP inh confirm 44
CCn1c(SCC(=O)NC2CCCC2)nnc1C(C)C	none (no result: bIAP activator, bIAP inh)
Cc1ccc(C(=O)NCCC(=O)Nc2ccccc2C)cc1	none (no result: bIAP activator, bIAP inh)
NS(=O)(=O)c1cc(C(=O)N=Nc2c(O)[nH]c3ccccc23)ccc1Cl	mIAP block 46 (no result: bIAP activator, bIAP inh) | mIAP inh confirm 48
